# Measured values collected from several papers.
# Protocols differ between the studies behind these lines.
# Target: Tyrosine-protein kinase receptor TYRO3 (TYRO3, Homo sapiens, UniProt Q06418)
# Residues used in one study (Q06418 41-890): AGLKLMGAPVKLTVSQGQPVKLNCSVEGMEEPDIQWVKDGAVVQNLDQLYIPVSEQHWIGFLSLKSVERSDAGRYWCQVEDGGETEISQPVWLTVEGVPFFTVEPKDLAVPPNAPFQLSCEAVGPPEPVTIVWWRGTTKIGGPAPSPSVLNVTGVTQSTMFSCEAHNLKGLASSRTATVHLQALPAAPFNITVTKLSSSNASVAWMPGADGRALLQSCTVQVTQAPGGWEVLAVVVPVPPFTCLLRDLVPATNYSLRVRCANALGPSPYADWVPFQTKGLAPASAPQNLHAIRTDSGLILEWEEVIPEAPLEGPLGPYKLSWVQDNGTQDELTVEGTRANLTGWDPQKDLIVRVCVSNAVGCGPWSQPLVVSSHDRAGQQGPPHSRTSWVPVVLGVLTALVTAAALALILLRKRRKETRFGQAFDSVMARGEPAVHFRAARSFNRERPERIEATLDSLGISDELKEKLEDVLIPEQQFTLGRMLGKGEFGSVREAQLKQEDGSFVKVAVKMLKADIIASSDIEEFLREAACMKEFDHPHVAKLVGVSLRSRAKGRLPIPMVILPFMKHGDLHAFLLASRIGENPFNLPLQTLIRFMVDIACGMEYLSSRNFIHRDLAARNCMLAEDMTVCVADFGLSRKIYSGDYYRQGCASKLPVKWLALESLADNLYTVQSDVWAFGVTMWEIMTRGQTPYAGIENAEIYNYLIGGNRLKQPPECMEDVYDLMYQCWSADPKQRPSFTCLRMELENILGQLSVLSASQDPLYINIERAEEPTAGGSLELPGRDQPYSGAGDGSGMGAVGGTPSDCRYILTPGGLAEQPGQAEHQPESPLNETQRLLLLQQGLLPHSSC
Compound,read-out,technique,tested at,remaining binding [%]
CN(C)c1nccc(-c2cnn3ncccc23)n1,binding,,1 µM,75
c1cncc(-c2cccc(Nc3nccc(NC4CCCCC4)n3)c2)c1,binding,competition with immobilised ligand,10 µM,9.3
O=C(c1ccc(Nc2ncc(Cl)c(-c3cc4ccccc4s3)n2)cc1)N1CCC(N2CCCC2)CC1,binding,competition with immobilised ligand,1 µM,44
CN(CCCC(F)(F)F)c1nccc(-c2cnn3ncccc23)n1,binding,,1 µM,93
CCC(=N\O)/C(C)=C/c1ccc(F)cc1,cell-free assay,competition with immobilised ligand,1 µM,100
Cc1cnn2ncc(-c3ccnc(N(C)C)n3)c2c1,binding,,1 µM,100
COc1ccc2c(c1)O[C@@H](c1ccc(OC)c(OC)c1)C[C@H]2NC(=O)C1(c2ccc3c(c2)OC(F)(F)O3)CC1,cell-free assay,competition with immobilised ligand,1 µM,97
CN(C)c1ncc(F)c(-c2cnn3ncccc23)n1,binding,,1 µM,75
CNC(=O)[C@@H]1CC[C@@H](n2c(-c3ccc4cnccc4c3)nc3ccc(C(=O)NCc4cccc(C(N)=O)c4)cc32)C1,binding,competition with immobilised ligand,1 µM,100
N[C@H]1CCN(c2nccc(-c3cnn4ncccc34)n2)C1,binding,,1 µM,88
O=C(NCCCN1CCOCC1)c1ccc(Nc2ncc(Cl)c(-c3ccc(Cl)s3)n2)cc1,binding,competition with immobilised ligand,1 µM,94
C[C@H]1CCN(c2nccc(-c3cnn4ncccc34)n2)C1,binding,,1 µM,100
C[C@H](c1ccc(F)cc1)N(Cc1cccc(C(=O)O)c1)C(=O)c1cnc2ccccc2c1,cell-free assay,competition with immobilised ligand,1 µM,100
O=C(c1ccc(Nc2nccc(-c3cc4ccccc4s3)n2)cc1)N1CCC(N2CCCC2)CC1,binding,competition with immobilised ligand,1 µM,95
COc1cnc(Nc2cccc(S(N)(=O)=O)c2)nc1N1CCN(c2ccccc2)CC1,binding,competition with immobilised ligand,1 µM,72
NS(=O)(=O)c1cc(NC(=O)C2(c3ccccc3Cl)CC2)ccc1Oc1cccc(Cl)c1,cell-free assay,competition with immobilised ligand,1 µM,100
CCN1CCN(Cc2ccc(C(=O)Nc3ccc(C)c(Oc4ccc5c(c4)CC(=O)N5)c3)cc2C(F)(F)F)CC1,binding,competition with immobilised ligand,1 µM,100
O=c1nc(-c2ccccn2)sc2ccccc12,cell-free assay,competition with immobilised ligand,1 µM,80
CN(c1nccc(-c2cnn3ncccc23)n1)C1CC1,binding,,1 µM,83
FC(F)(F)Oc1cccc(-c2cnc3ccc(-c4ccncc4)nn23)c1,cell-free assay,competition with immobilised ligand,5 µM,83
Cc1c(NC(=O)c2cc(C(N)=O)nc3cc(F)ccc23)c(C(F)(F)F)nn1Cc1ccc(C#N)cc1,cell-free assay,competition with immobilised ligand,1 µM,81
O=C(Nc1c[nH]nc1C(=O)NC1CCNCC1)c1cc(F)cc(F)c1,binding,competition with immobilised ligand,1 µM,100
